The test system of test [1] is Mus musculus. Kind of test: In vivo antinociceptive activity was measured using mouse grid shock (MGS) assay in mice upon subcutaneous administration. Type of test: functional. The settings on record: sc. A digest of the protocol:
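Mice dosed sc by body weight, then shocked via stainless steel grid floor 30 min later. Vocalization detected acoustically. Percent increase in latency = (postdrug − predrug)/(cutoff − predrug) × 100 per animal, averaged per dose. Ten mice per dose and for controls. ED50 derived.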

Test [2] has as its system Mus musculus. The test can be described thus: Compound was tested for its ability to induce salivation in mice upon subcutaneous administration. Type of test: functional. The note with it: sc. In a few lines:
(§1)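 Mice dosed sc, scored just before the 30-min postdrug grid-shock test. Salivation or tremor rated 0–3 per animal. Scores multiplied by number of mice, summed per group (n = 10), and expressed as % of maximum sum (30). ED50 derived.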

Test [3] concerns the target T1, Muscarinic acetylcholine receptor M4 (Homo sapiens, UniProt P08173).
T1 sequence (P08173 whole entry): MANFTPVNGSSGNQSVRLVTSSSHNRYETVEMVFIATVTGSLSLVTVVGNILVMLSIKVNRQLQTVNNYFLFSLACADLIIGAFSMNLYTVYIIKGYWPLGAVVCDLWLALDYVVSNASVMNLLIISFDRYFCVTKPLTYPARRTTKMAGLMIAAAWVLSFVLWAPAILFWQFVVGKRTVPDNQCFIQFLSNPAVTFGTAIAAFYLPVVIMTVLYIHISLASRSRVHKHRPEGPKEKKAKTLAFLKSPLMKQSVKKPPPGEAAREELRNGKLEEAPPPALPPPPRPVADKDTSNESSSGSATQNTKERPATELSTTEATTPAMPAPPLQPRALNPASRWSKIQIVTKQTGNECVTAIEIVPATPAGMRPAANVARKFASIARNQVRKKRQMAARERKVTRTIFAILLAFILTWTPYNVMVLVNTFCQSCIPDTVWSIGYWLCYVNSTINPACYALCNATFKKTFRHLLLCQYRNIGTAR
The test can be described thus: Compound was evaluated for its ability to displace [3H]- N-methyl-scopolamine ([3H]-NMS) binding to cloned CHO cell lines expressing Muscarinic acetylcholine receptor M4. Type of test: cell-based.

The target in test [4] is T2, Muscarinic acetylcholine receptor M1 (Homo sapiens, UniProt P11229).
T2 sequence (P11229 whole entry): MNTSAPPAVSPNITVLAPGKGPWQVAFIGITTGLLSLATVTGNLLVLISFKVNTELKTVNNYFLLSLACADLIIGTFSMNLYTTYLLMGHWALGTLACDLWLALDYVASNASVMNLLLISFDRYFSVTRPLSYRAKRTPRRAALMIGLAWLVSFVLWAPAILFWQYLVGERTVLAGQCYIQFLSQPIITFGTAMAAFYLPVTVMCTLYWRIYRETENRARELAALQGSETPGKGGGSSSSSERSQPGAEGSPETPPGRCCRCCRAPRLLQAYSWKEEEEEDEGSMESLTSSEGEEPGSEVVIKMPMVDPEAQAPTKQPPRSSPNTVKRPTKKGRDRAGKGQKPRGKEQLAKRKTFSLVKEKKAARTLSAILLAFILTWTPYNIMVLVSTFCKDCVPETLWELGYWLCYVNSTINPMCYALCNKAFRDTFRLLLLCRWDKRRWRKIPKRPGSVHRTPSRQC
Kind of test: (§2) Compound was evaluated for its ability to displace [3H]N-methylscopolamine ([3H]NMS) binding to cloned CHO cell lines expressing Muscarinic acetylcholine receptor M1. It is filed as cell-based.

For test [5], the target named is Muscarinic acetylcholine receptor M3 (Homo sapiens, UniProt P20309). The test can be described thus: Compound was evaluated for its ability to displace [3H]N-methylscopolamine ([3H]NMS) binding to cloned CHO cell lines expressing Muscarinic acetylcholine receptor M3. Type of test: cell-based.
The target in test [6] is T3, Muscarinic acetylcholine receptor M5 (Homo sapiens, UniProt P08912).
T3 sequence (P08912 whole entry): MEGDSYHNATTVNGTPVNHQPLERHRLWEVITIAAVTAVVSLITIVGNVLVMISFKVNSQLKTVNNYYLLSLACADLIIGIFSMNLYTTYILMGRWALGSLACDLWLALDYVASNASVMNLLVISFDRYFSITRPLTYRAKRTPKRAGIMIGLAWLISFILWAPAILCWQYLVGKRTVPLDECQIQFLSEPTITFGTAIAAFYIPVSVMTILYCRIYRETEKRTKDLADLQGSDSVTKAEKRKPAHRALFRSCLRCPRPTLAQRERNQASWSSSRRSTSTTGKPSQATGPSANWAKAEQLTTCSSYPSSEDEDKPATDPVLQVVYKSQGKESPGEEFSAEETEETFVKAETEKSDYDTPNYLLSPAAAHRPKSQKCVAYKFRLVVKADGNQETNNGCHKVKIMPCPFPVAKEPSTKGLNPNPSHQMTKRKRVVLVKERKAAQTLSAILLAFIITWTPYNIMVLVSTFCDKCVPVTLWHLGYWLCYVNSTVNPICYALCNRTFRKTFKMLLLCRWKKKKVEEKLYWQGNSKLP
The test can be described thus: Compound was evaluated for its ability to displace [3H]- N-methyl-scopolamine ([3H]NMS) binding to cloned CHO cell lines expressing Muscarinic acetylcholine receptor M5. Type of test: cell-based.

The target of test [7] is T4, Muscarinic acetylcholine receptor M2 (Homo sapiens, UniProt P08172).
T4 sequence (P08172 whole entry): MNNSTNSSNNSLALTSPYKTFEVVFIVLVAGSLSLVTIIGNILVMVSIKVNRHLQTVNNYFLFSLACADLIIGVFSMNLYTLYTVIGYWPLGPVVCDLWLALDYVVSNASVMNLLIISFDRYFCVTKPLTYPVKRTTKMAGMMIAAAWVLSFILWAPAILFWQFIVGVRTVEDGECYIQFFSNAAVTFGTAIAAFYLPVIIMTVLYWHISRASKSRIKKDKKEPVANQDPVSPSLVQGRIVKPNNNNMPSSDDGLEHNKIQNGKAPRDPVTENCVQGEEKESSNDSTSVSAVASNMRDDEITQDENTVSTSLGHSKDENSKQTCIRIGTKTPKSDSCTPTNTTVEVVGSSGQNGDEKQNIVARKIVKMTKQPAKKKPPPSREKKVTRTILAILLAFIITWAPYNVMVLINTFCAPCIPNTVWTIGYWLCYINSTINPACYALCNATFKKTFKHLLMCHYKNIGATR
Kind of test: Compound was evaluated for its ability to displace [3H]- N-methyl-scopolamine ([3H]NMS) binding to cloned CHO cell lines expressing Muscarinic acetylcholine receptor M2. Type of test: cell-based.

For test [8], the target named is Muscarinic acetylcholine receptor. Kind of test: In vitro Binding affinity was measured on Muscarinic acetylcholine receptor on rat brain membranes using [3H]oxotremorine-M. Also noted: species or system Membrane. A digest of the protocol:
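Rat brain homogenate washed by 40000g centrifugation and resuspended in Hepes pH 7.4. Incubated with 1.0 nM (final) [3H]Oxo-M for 30 min at 25 °C. […] Filtered on glass fiber, washed with ice-cold buffer, scintillation counted. IC50 from at least four concentrations in triplicate, Hill equation.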

Test [9] relates to Mus musculus. Kind of test: Compound was tested for its ability to induce tremors in mice subcutaneous administration. It is filed as functional. The settings on record: sc. In a few lines: as §1
Test [10] deals with T2, Muscarinic acetylcholine receptor M1. The test is described as §2. Type of test: cell-based. In a few lines: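 Membranes from CHO cells expressing cloned m1 receptor, prepared in 20 mM sodium phosphate pH 7.4 (200g spin, then 40000g for 45 min at 4 °C; stored −80 °C). 23–45 μg protein incubated with [3H]NMS (5 nM as added) and test compound for 2 h. WGA-coated SPA beads added, counted after a further 2 h.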
The source holds these as a separate data set.

In test [11] the target is Muscarinic acetylcholine receptor. The test can be described thus: In vitro Binding affinity was measured against Muscarinic acetylcholine receptor on rat brain membranes using [3H]oxotremorine-M.

We go through 8 compounds from ChEMBL document CHEMBL1131636, “Conformationally constrained analogues of the muscarinic agonist 3-(4-(methylthio)-1,2,5-thiadiazol-3-yl)-1,2,5,6-tetrahydro-1-methylpyr idine. Synthesis, receptor affinity, and antinociceptive activity” (J Med Chem, 1998).

Usually ED50 stands for the dose at which the effect has come halfway, by size or by number of responders. One may read the IC50 as the concentration that gives 50% inhibition. High values mean weaker potency in that assay, low ones greater potency in that assay.

The structures appear in SMILES notation.

Muscarinic acetylcholine receptor M3, sequence (P20309 whole entry): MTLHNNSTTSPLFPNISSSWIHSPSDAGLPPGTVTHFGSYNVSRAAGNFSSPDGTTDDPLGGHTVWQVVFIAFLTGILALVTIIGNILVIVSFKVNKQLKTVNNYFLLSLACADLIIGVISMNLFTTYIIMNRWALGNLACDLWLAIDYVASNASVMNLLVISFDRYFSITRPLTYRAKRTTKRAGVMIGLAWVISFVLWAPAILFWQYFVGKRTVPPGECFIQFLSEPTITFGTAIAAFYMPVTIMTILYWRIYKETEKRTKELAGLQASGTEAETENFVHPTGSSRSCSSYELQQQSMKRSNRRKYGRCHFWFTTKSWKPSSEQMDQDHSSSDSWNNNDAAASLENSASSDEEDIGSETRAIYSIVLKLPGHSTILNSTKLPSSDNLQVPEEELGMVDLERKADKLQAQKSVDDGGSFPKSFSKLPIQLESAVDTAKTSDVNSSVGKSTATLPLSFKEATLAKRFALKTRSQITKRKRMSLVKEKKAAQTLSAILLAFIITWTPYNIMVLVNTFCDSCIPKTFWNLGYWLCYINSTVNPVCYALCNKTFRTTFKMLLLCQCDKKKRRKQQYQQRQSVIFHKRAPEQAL

As to `CN1CCC2=C(C1)c1nsnc1SC2`, the results for the ED50 in the test with Mus musculus [1], in the test on Mus musculus [2] and in the test on Mus musculus [9] were 10.4 mg/kg, 13 mg/kg and over 30 mg/kg, respectively. For the same compound, the IC50 in [3] was determined as 14.5 µM; in test [4], 20.5 µM; in [5], 9.7 µM; in test [6], 23 µM; in [7], 2.2 µM; in test [8], 0.0278 µM.

Take `c1cc2nsnc2c2c1CCNC2`: the ED50 turned out to be 4.4 mg/kg in the test with Mus musculus [1], 5.1 mg/kg in the test with Mus musculus [2] and 6.4 mg/kg in the test on Mus musculus [9]. Further, the IC50 is 100 µM in test [3]; 100 µM in test [4]; 100 µM in test [5]; 100 µM in test [6]; 6.7 µM in test [7]; 0.0445 µM in [8].

As for `CSc1nsnc1C1=CCCN(C)C1`, the values for the ED50 in the test with Mus musculus [1], in the test on Mus musculus [2] and in the test on Mus musculus [9] were 4 mg/kg, 6 mg/kg and over 10 mg/kg, respectively. Besides, the IC50 amounted to 1.2 µM in test [3]; 1.8 µM in test [10]; 1.6 µM in test [5]; 2.1 µM in test [6]; 0.48 µM in [7]; 0.0045 µM in test [8].

For the compound `C1Cc2sc3nsnc3c2CN1`, the ED50 with Mus musculus [1] came to 4.6 mg/kg; with Mus musculus [2], 8.8 mg/kg; in the test with Mus musculus [9], 15.8 mg/kg. The same compound registered an IC50 in test [8] of 0.0355 µM.

As for `CSc1nsnc1C1=CCCNC1`, the ED50 was 1.8 mg/kg in the test on Mus musculus [1], 7.4 mg/kg in the test on Mus musculus [2] and 4.5 mg/kg with Mus musculus [9]. Also, in [8], the half-inhibitory concentration (IC50) amounted to 0.0076 µM.

In the case of `CSc1nsnc1C1=C(C)CCN(C)C1`, the ED50 with Mus musculus [1], with Mus musculus [2] and in the test on Mus musculus [9] was over 30 mg/kg throughout. Moreover, the IC50 in test [3] is over 100 µM; in test [4], over 100 µM; in test [5], over 100 µM; in [6], 100 µM; in [7] it was 100 µM; in [8], over 0.5 µM.

Consider `COC(=O)C1=CCCN(C)C1` [ARECOLINE], for which the values for the ED50 in the test with Mus musculus [1], in the test with Mus musculus [2] and in the test with Mus musculus [9] were 16 mg/kg, 15 mg/kg and 15 mg/kg, respectively.

As for `O=C1CCCN1CC#CCN1CCCC1` [OXOTREMORINE], the ED50 with Mus musculus [1] amounted to 0.038 mg/kg; with Mus musculus [2] it was 0.2 mg/kg; with Mus musculus [9], 0.2 mg/kg. In addition, the IC50 in [3] stood at 5 µM; in test [4] it was 9 µM; in test [5], 17 µM; in test [6], 8 µM; in [7] it was 0.4 µM; in [11], 0.005 µM.
